Bioassay records as filed in PubChem BioAssay.
SUMO HTRF inh: inhibitors of human SUMOylation (UBC9); 0.36% of 290,000 active; inhibition, % at 35 µM; HTRF SUMOylation assay, SAE1/SAE2 + UBC9, in vitro; P63279; in the data active = inhibition above about 50%, passing the limit was not always enough; inconclusive = no clear call, values can overlap the other calls
Target sequence (P63279 whole entry, looked up): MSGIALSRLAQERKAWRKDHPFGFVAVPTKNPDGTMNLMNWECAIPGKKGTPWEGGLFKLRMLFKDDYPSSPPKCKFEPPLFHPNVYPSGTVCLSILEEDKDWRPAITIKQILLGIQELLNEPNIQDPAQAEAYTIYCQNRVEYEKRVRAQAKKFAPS
RBBP9 inhibitor: human RBBP9 hydrolase inhibition; inhibition, % at 7.94 µM; AID 1515; recombinant RBBP9, FP-Rh probe fluorescence polarization; 0.2% of 220,000 active; O75884;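 active = inhibition above the campaign mean of all tested compounds plus 3 SD, cut at about 14% in these data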;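 also: plate controls were DMSO wells with RBBP9 for no effect and wells lacking RBBP9 protein for full effect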
Target sequence (O75884 whole entry, looked up): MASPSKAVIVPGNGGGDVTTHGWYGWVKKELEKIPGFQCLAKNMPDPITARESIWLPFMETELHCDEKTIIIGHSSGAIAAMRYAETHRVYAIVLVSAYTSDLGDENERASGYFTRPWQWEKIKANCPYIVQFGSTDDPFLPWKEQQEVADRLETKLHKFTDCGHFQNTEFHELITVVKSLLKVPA
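System: RBBP9 protein / Quantity: 2.5 µM RBBP9 dispensing solution, before mixing / Also added: Serine-hydrolase probe FP-Rh, 375 nM pre-mixing / Dosing: 7.94 µM single dose, 0.794% DMSO / Timing: enzyme-compound preincubation 30 min, then probe labeling 45 min, 25 °C / Signal: FP readout at 525/598 nm / Controls: DMSO-treated enzyme wells and wells lacking RBBP9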
PREPL inh: human PREPL enzyme inhibition. 0.68% of 320,000 active. Q4J6C6. recombinant PREPL, fluorescence polarization activity-based probe. inhibition, % at 5.96 µM. AID 2751; in the data active = inhibition above about 43%;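 also: 0% = enzyme with DMSO and 100% = wells lacking enzyme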
Rin1 Abl inh: inhibitors of human Rin1-Abl protein interaction; P00519+Q13671; inhibition, % at 7.35 µM; TR-FRET Rin1/Abl binding, biochemical; 0.4% of 360,000 active; in the data active = inhibition above about 5%, passing the limit was not always enough
UBC13 polyUb: inhibitors of human UBC13 polyubiquitin chain formation. P61088. TR-FRET. 0.47% of 330,000 active. inhibition, % at 20 µM; in the data active = inhibition above about 45%, passing the limit was not always enough; inconclusive = no clear call, values can overlap the other calls
Target sequence (P61088 whole entry, looked up): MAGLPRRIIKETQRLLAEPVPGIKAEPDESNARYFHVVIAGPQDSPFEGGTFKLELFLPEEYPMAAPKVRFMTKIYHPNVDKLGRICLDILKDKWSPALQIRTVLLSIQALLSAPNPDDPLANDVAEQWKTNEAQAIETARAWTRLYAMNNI
ALR inh: inhibitors of human sulfhydryl oxidase ALR; P55789; purified ALR, DTT oxidation, H2O2 HRP-luminol luminescence; inhibition, % (test concentration not listed); 3.8% of 290,000 active;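 active = mean replicate inhibition above about 79%, with every replicate also reaching it, limit read from the data; inconclusive = only one of the two criteria met; inactive = mean below limit and not every replicate reaching it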
Active calls of the source: *; ? = inconclusive; . = no result shown. Rows were chosen to be rich in hits. Some 4.3% of all compounds tested hit in one or more screens of this group.

SMILES	SUMO HTRF inh	RBBP9 inhibitor	PREPL inh	Rin1 Abl inh	UBC13 polyUb	ALR inh
CC(C)CNc1c(N)c(=O)oc2ccccc12	6.3	-4.4	22.3	-5.7	-2.8	99.0*
O=C(NCc1cccnc1)c1ccc2c(c1)N(Cc1ccccc1)CCS2	15.6	-3.4	12.8	-3.1	16.2	92.4*
COc1cccc(NC(=O)COC(=O)c2ccc(C)c(S(=O)(=O)N3CCCCC3)c2)c1	.	.	-7.1	1.6	8.2	-4.4
CC1(OC(=O)C2CCCC2)C(=O)C=C2C=C(c3ccsc3)N(Cc3ccccc3)C=C2C1=O (stereo unspecified)	20.3	.	37.5	1.9	-40.3	11.2
CCC(C)Sc1nnc(Cc2cc(=O)[nH]c(=O)[nH]2)n1-c1ccc(F)cc1 (stereo unspecified)	0.8	1.5	-10.3	-2.8	-3.3	97.8*
COc1ccccc1/C=C1\SC(=S)N(NS(=O)(=O)c2ccc(C)cc2)C1=O	9.8	.	3.0	-2.0	-11.7	97.3*
COc1ccc(/C=C/C(=O)c2ccc(OC)cc2OC)cc1	2.2	-5.3	6.8	-1.4	0.4	94.2*
Cc1c(C#N)c(NC(=O)CCl)n(Cc2ccccc2)c1C	4.4	-0.7	7.0	-1.7	11.4	96.1*
COc1ccccc1N1CCN(C(=O)CCSCc2ccccc2F)CC1	-0.3	-0.5	6.0	3.7	-7.8	95.7*
Cc1cc(C)nc(/N=C(\N)Nc2ccc(S(=O)(=O)Nc3nccc(C)n3)cc2)n1	9.3	-1.9	7.8	0.5	5.5	2.4
O=C(O)c1ccccc1C(=O)NNc1ccc(Cl)cc1	3.7	0.3	-1.8	-0.1	1.4	98.8*
COc1ccc(C(=O)NC(C(=O)NCC2(N3CCCCC3)CCCCC2)C(C)C)cc1 (stereo unspecified)	.	.	1.8	3.2	19.5	-24.4
COc1ccnc(Nc2ccc(C)c(C)c2)c1C#N	17.0	-3.3	10.0	-3.1	-4.3	-1.6
COc1ccc(S(=O)(=O)N(C)C)cc1NC(=O)c1ccc2c(c1)NC(=O)C(C)S2 (stereo unspecified)	.	.	-2.7	2.3	7.9	1.3
NC(=O)c1nc2c([nH]c1=O)CCCC2	.	.	.	2.4	.	.
Cc1c(Cl)cccc1N1C(=O)CC(NNC(=O)c2ccc3c(c2)OCO3)C1=O (stereo unspecified)	.	.	0.0	-2.2	12.1	.
COc1ccc(S(=O)(=O)N(C)C)cc1NC(=O)CSC(C)C(=O)Nc1cc(C)on1 (stereo unspecified)	.	.	-2.9	2.8	7.4	.
Cc1ccccc1NC(=O)c1ccc(N/N=C/c2ccccc2O)c([N+](=O)[O-])c1	57.0*	-3.9	8.8	-0.2	-73.3	-1.4
C/C(=N\Nc1nc(C)cc(-c2ccccc2)n1)c1cccc(N)c1	-1.1	.	6.2	0.6	-4.7	99.0*
CC(=O)Nc1ccc(C(=O)CSc2nccc(=O)[nH]2)cc1	4.8	1.9	-8.1	1.4	4.5	99.0*
COC(=O)Cc1ccc(NC(=S)Nc2ccc(N3CCOCC3)cc2)cc1	1.6	4.5	12.8	-2.0	6.3	88.9*
COc1ccc(C=NNC(=S)NN=Cc2ccc(OC)c(OC)c2)cc1OC	.	.	.	-3.2	.	.
O=C(O)/C=C/c1ccc2c(-c3ccccc3)onc2c1	7.8	-2.3	-6.3	3.1	-5.4	93.1*
Cc1nn(-c2ccccc2)c(Cl)c1C1C(C#N)=C(N)Oc2c1c(C)nn2-c1ccccc1 (stereo unspecified)	26.8	-6.2	10.2	1.2	-29.2	.
O=C1CC(SCc2nc3ccccc3[nH]2)C(=O)N1c1cccc(Cl)c1 (stereo unspecified)	11.3	-4.7	-2.7	-4.6	2.7	98.0*
SMILES	SUMO HTRF inh	RBBP9 inhibitor	PREPL inh	Rin1 Abl inh	UBC13 polyUb	ALR inh
CC(C)(C)[C@@H]1COC(=O)[C@H](Cc2ccc(F)cc2)CC/C=C\C[C@H](CC(=O)N(CCO)Cc2ccccc2)C(=O)N1	.	.	41.1	1.4	-3.1	-4.7
O=C(O)c1ccccc1C(=O)Nc1ccc(Oc2ccc3ccccc3c2)cc1	-5.2	-2.5	9.7	-0.4	-3.9	99.0*
COc1cc(/C=N/NS(=O)(=O)c2ccc(C)c([N+](=O)[O-])c2)cc([N+](=O)[O-])c1O	-22.7	.	-3.0	-2.9	-52.0	93.4*
Cc1ccc(NC(=S)c2nc3ccccc3[nH]2)c(C)c1	-124.0	-6.0	0.6	-3.3	-21.6	-4.5
CCCCCC[n+]1ccccc1/C=C/c1ccc(N(C)C)cc1	.	.	.	-31.1	.	.
O=C(c1cncs1)N1CCCC(CNS(=O)(=O)c2cccs2)C1 (stereo unspecified)	2.7	-4.3	7.2	-2.2	-18.5	-6.1
Cc1cc(NC(=O)c2c(Br)c(C)nn2C)no1	12.7	-2.7	2.9	-1.6	2.0	-2.1
CCn1ncc(C2=NOC(C(=O)NCc3ccccc3)C2)c1C (stereo unspecified)	-7.2	-4.5	2.7	1.9	4.4	-31.3
CCn1c(-c2ccccn2)nc2cc(S(=O)(=O)N(C)C)ccc21	-0.1	.	-3.4	1.5	5.2	99.0*
COC(=O)C1(NC(=O)CNC(=O)OCc2ccccc2)CCCC1	.	.	.	0.2	.	.
CCN(CC)S(=O)(=O)c1cc(NC(=O)CSc2nc3c(cc2C#N)C(=O)CC(C)(C)C3)ccc1C	-23.5	-4.9	-5.2	2.8	-7.3	98.7*
CCn1c(SCC(=O)Nc2ccc(C)cc2)nc(O)cc1=O	8.4	-9.4	-6.5	2.8	-5.3	98.9*
Cc1ccc(C)c(OCCn2ccnc2)c1	1.4	.	5.2	10.2*	-5.7	-5.9
COC(=O)c1cc(Cl)cc(Cl)c1OS(=O)(=O)N(C)C	-8.9	6.0	1.6	3.0	?	98.9*
O=C(CSc1ccc(Cl)cc1)Nc1nnc(-c2cccc([N+](=O)[O-])c2)s1	13.2	-9.9	24.9	-1.9	-12.0	.
Cn1cnc(S(=O)(=O)N2CCCC(c3cc(C(=O)Nc4ccc(F)c(Cl)c4)no3)C2)c1 (stereo unspecified)	.	.	.	0.0	.	.
CCN1/C(=C\c2ccc3cc(C)ccc3[n+]2CC)Sc2cc(C)c(C)cc21	-1.2	-23.6	.	-8.2	.	.
CCc1ccc(C(=O)CN2C(=O)NC3(CCOc4ccccc43)C2=O)s1 (stereo unspecified)	.	.	5.5	3.5	-12.1	-3.5
O=C(N/N=C/c1ccc(O)cc1O)c1ccc(NC(=O)C2CCCCC2)cc1	-25.0	.	3.6	-1.4	-6.3	19.5
O=C(NN1C(=O)/C(=C/c2cccc(O)c2)SC1=S)c1ccccc1O	-4.1	.	11.4	5.2	-5.1	99.0*
CC(=O)c1ccc(OCCCC(=O)Nc2nnc(C3CC3)s2)cc1	.	.	5.2	4.5	4.8	-4.5
Cc1ccc(CNC(=O)/C(C#N)=C\c2ccc(N(C)C)cc2)cc1	54.5*	-6.1	27.5	.	-5.2	97.9*
O=C(CSc1nnnn1C1CC1)N1CCN(c2ccc(O)cc2)CC1	.	.	4.0	2.0	-20.1	99.0*
O=C(NCC(=O)N1CCN(c2ccccc2)CC1)c1cccs1	0.8	.	9.2	1.1	-4.6	96.1*
COc1ccc(NC(=S)N(Cc2ccc(Cl)cc2)Cc2ccc(C(=O)O)cc2)cc1Cl	27.4	0.4	-1.2	3.7	-27.0	95.5*
COC(=O)C(C)Sc1ncnc2c1nnn2-c1ccc(F)cc1 (stereo unspecified)	17.3	-9.0	-5.0	1.5	12.0	97.6*
Cc1cccc(N2C(=O)CSC2c2cccnc2)c1 (stereo unspecified)	4.3	4.3	4.4	3.0	5.8	99.0*
COc1cc(/C=N/NC(=S)N/N=C/c2cc(OC)c(OC)c(OC)c2)cc(OC)c1OC	-3.8	-16.9	19.8	-5.8	2.1	87.9*
O=c1c(C(c2ccc(Cl)cc2)c2c(O)nc3n(c2=O)CCS3)c(O)nc2n1CCS2	27.0	-6.0	13.2	-2.4	-0.6	97.8*
